Measured values reported in ChEMBL document CHEMBL1932940, “Xanthohumol induces apoptosis in human malignant glioblastoma cells by increasing reactive oxygen species and activating MAPK pathways” (J Nat Prod, 2011).
The source made the active and inactive calls. The calls are words filed in the database; no cut-off is given here.

How the values were obtained:
U-87MG ATCC = experiment: Anticancer activity against human U87MG cells assessed as decrease in cell viability at 50 uM after 48 hrs by MTT assay; assay type: functional, cell-based
How it was run: (§1)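 Cells (T98G, U87-MG, NHA; 3 × 10^4 per well) plated, next day exposed to serial dilutions (1−50 μM) for 48 h at 37 °C, 5% CO2. MTT (5 mg/mL) added for 3 h; crystals solubilized in 50% DMF/20% SDS pH 4.5; OD at 620 nm. Viability = % of DMSO (0.1% final) controls. Means ± SEM, three experiments in triplicate.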

U-87 MG [1] = experiment: Induction of cell cycle arrest in human U87MG cells assessed as accumulation at G2/M phase at 1 to 20 uM after 48 hrs by flow cytometric analysis; assay type: functional, cell-based; settings: U-87MG ATCC
How it was run: (§2)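 2 × 10^5 cells per dish exposed 48 h (1−20 μM per legend); harvested, fixed in cold 70% ethanol at −20 °C, stained with propidium iodide plus RNase A (100 U/mL) 30 min at room temperature; percentage in G1, S, G2/M by flow cytometry. Three experiments in triplicate.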

U-87 MG [2] = experiment: Induction of apoptosis in human U87MG cells at 1 to 50 uM after 48 hrs by propidium iodide staining based flow cytometric analysis; assay type: functional, cell-based; settings: U-87MG ATCC
How it was run: (§3)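 Cells treated 1−50 μM for 24 or 48 h, washed in PBS, resuspended in 0.1% sodium citrate, 0.1% Triton X-100, 50 μg/mL propidium iodide, 30 min at 4 °C in dark. Nuclei analyzed by flow cytometry, DNA on log scale, debris gated out; percent hypodiploid (sub-G1) nuclei reported. Three experiments in triplicate.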

T98G [3] = experiment: Anticancer activity against human T98G cells assessed as decrease in cell viability at 50 uM after 48 hrs by MTT assay; assay type: functional; how it was run: as §1
[4] = Cytotoxicity against normal human astrocytes assessed as decrease in cell viability after 48 hrs by MTT assay; assay type: cell-based; settings: astrocyte; how it was run: as §1
U-87 MG [5] = experiment: Induction of cell cycle arrest in human U87MG cells assessed as accumulation at G0/G1 phase at 1 to 20 uM after 48 hrs by flow cytometric analysis; assay type: functional, cell-based; settings: U-87MG ATCC; how it was run: as §2
T98G [6] = experiment: Induction of apoptosis in human T98G cells at 1 to 50 uM after 48 hrs by propidium iodide staining based flow cytometric analysis; assay type: functional, cell-based; how it was run: as §3
T98G [7] = experiment: Induction of cell cycle arrest in human T98G cells assessed as accumulation at G0/G1 phase at 1 to 20 uM after 48 hrs by flow cytometric analysis; assay type: functional, cell-based; how it was run: as §2
T98G [8] = experiment: Induction of cell cycle arrest in human T98G cells assessed as accumulation at S phase at 1 to 20 uM after 48 hrs by flow cytometric analysis; assay type: functional, cell-based; how it was run: as §2
T98G [9] = experiment: Induction of cell cycle arrest in human T98G cells assessed as accumulation at G2/M phase at 1 to 20 uM after 48 hrs by flow cytometric analysis; assay type: functional, cell-based; how it was run: as §2
U-87 MG [10] = experiment: Induction of cell cycle arrest in human U87MG cells assessed as accumulation at S phase at 1 to 20 uM after 48 hrs by flow cytometric analysis; assay type: functional, cell-based; settings: U-87MG ATCC; how it was run: as §2

In the case of CC(C)=CCC1C(=O)C(C(=O)CC(C)C)=C(O)C(O)(CC=C(C)C)C1=O (stereo unspecified) [HUMULONE], the Activity (U-87MG ATCC) is reported as “inactive”, the Activity (U-87 MG [1]) is reported as “inactive” and the Activity (U-87 MG [2]) is reported as “inactive”. For the same compound, the Activity (T98G [3]) was “inactive”, the Activity [4] was “Non-toxic” and the Activity (U-87 MG [5]) was “inactive”. For the same compound, the Activity (T98G [6]) was “inactive”, the Activity (T98G [7]) was “inactive” and the Activity (T98G [8]) was “inactive”. The Activity (T98G [9]) was “inactive” and the Activity (U-87 MG [10]) was “inactive”.
